Legend:
[1] = target: Cannabinoid receptor 1 (Homo sapiens) (UniProt P21554); experiment: Agonist activity at CBR1 (unknown origin) assessed as [35S]GTPgammaS binding at 10 uM by […] assay relative to control; type: functional
[2] = target: Cannabinoid receptor 2 (Homo sapiens) (UniProt P34972); experiment: Antagonist activity at human CBR2 assessed as [35S]GTPgammaS binding at 10 uM by […] assay relative to control; type: functional; design: scale not given: the % may be the effect or the level left
[3] = target: Cannabinoid receptor 2 (Homo sapiens) (UniProt P34972); experiment: Agonist activity at CBR2 (unknown origin) assessed as [35S]GTPgammaS binding at 10 uM by […] assay relative to control; type: functional
[4] = target: T1, Fatty-acid amide hydrolase 1 (Homo sapiens) (UniProt O00519); experiment: Inhibition of human FAAH expressed in African green monkey COS-7 cell membranes using [3H]-AEA as substrate assessed as residual activity at 10 uM preincubated for 10 mins followed by substrate addition measured after 10 mins by liquid scintillation counting analysis relative to control
T1 sequence (whole entry): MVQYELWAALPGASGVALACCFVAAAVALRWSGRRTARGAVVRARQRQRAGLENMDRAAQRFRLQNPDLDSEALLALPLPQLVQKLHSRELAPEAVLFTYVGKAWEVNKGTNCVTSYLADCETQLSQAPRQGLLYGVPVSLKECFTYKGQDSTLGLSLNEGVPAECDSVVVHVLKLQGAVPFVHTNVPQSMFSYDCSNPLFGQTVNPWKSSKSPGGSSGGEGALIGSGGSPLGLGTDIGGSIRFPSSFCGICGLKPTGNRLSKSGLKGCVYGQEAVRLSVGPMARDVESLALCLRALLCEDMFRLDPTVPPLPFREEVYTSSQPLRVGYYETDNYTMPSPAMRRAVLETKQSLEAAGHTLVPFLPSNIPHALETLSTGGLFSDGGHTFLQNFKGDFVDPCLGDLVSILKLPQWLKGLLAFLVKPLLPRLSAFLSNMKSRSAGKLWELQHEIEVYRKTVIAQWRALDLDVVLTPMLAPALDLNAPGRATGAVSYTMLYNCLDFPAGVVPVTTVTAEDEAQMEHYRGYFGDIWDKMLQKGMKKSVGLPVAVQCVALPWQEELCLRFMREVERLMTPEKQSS
Procedure, shortened: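 Membranes of COS-7 cells overexpressing hFAAH, 1 μg protein per incubation. Substrate 20 μM AEA including 10 nM [3H]AEA (60 Ci/mmol). Compounds tested at 10 μM.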

[5] = target: T2, Monoglyceride lipase (Homo sapiens) (UniProt Q99685); experiment: Inhibition of human MGL expressed in […] cells using 2AG as substrate assessed as residual activity at 10 uM preincubated for 10 mins followed by substrate addition measured after 10 mins by HPLC analysis; type: cell-based
T2 sequence (whole entry): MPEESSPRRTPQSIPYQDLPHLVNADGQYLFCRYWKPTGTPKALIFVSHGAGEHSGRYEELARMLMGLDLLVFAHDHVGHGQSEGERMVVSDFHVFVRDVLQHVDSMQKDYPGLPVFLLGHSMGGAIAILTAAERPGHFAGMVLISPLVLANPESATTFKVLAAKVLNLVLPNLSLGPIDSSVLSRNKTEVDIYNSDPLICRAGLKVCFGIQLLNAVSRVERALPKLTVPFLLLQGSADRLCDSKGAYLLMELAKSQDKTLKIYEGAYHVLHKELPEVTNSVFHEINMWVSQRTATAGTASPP
Procedure, shortened: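 Lysates of HEK cells overexpressing hMGL, 2.5 μg protein per incubation, substrate at 50 μM. Compounds tested at 10 μM.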

[6] = target: T3, Lysophosphatidylserine lipase ABHD12 (Homo sapiens) (UniProt Q8N2K0); experiment: Inhibition of human ABHD12 expressed in […] cells using 2-AG as substrate assessed as glycerol liberation at 10 uM preincubated for 30 mins followed by 2-AG addition measured for 90 mins by fluorescent glycerol assay relative to control; type: cell-based; design: scale not given: the % may be the effect or the level left
T3 sequence (whole entry): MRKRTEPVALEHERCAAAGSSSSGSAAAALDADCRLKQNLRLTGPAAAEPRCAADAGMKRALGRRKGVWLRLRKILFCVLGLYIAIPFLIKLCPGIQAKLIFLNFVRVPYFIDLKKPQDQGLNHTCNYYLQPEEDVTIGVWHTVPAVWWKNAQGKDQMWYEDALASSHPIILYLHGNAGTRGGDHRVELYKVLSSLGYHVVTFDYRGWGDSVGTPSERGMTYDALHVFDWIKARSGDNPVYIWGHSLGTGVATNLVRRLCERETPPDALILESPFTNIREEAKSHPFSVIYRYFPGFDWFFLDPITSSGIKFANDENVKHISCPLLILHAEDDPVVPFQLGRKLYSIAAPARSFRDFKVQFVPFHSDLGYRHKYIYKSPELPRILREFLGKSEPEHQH
Procedure, shortened: (§1)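 Lysates of HEK293 cells transiently overexpressing hABHD6 or hABHD12, 0.3 μg protein/well. Pretreated 30 min with DMSO or compound, then 2-AG added (12.5 μM final). Glycerol release coupled enzymatically to H2O2-dependent resorufin formation; fluorescence (ex 530/em 590 nm) followed kinetically for 90 min.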

[7] = target: T4, Monoacylglycerol lipase ABHD6 (Homo sapiens) (UniProt Q9BV23); experiment: Inhibition of human ABHD6 expressed in […] cells using 2-AG as substrate assessed as glycerol liberation at 10 uM preincubated for 30 mins followed by 2-AG addition measured for 90 mins by fluorescent glycerol assay relative to control; type: cell-based; design: scale not given: the % may be the effect or the level left; procedure, shortened: as §1
T4 sequence (whole entry): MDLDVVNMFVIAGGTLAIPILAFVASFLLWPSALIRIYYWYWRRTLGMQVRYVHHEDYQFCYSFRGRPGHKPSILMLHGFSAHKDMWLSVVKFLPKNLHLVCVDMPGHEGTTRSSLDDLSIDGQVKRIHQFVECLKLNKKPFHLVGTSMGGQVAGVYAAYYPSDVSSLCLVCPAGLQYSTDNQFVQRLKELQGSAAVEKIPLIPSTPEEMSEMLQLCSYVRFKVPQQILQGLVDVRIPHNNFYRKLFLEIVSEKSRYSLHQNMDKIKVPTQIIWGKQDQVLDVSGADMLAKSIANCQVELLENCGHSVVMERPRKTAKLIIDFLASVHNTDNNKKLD

[8] = target: T5, G-protein coupled receptor 55 (Homo sapiens, UniProt Q9Y2T6); experiment: Agonist activity at human GPR55 expressed in CHOK1 cells at 10 uM by pathHunter beta-arrestin assay relative to control; type: cell-based; details: CHO-K1
Procedure, shortened: (§2)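 PathHunter eXpress GPR55 CHO-K1 β-arrestin kit run per the kit protocol, compounds screened at 10 μM. Luminescence read and expressed as percentage of the signal from bovine liver LPI at 1 μM. Mean with range of two experiments, each done in duplicate.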

[9] = target: Cannabinoid receptor 1 (Homo sapiens) (UniProt P21554); experiment: Antagonist activity at human CBR1 assessed as [35S]GTPgammaS binding at 10 uM by radiometric assay relative to control; design: scale not given: the % may be the effect or the level left
[10] = target: T5, G-protein coupled receptor 55; experiment: Agonist activity at human GPR55 expressed in CHOK1 cells at 10 uM by pathHunter beta-arrestin assay relative to LPI; type: cell-based; details: CHO-K1; procedure, shortened: as §2
[11] = target: T5, G-protein coupled receptor 55; experiment: Agonist activity at human GPR55 expressed in HEK293 cells assessed as calcium signalling by fura 2-based digital epifluorescence microscopy; type: functional, cell-based
Procedure, shortened: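 HEK293 cells stably expressing GPR55, grown on poly-L-lysine coated glass coverslips and serum-starved overnight. Compounds applied by bath perfusion in HEPES-buffered saline at 30-32 °C. Single-cell fura 2 ratiometric imaging (350/380 nm) every 5 s. Peak responses pooled from 24 cells (12 random cells from each of two experiments) per concentration; EC50 with 95% CI from concentration-response curves. ARA-LPI used as reference agonist.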

[12] = target: T4, Monoacylglycerol lipase ABHD6 (Homo sapiens); experiment: Inhibition of human ABHD6 expressed in […] cells using 2-AG as substrate assessed as glycerol liberation at 1 uM preincubated for 30 mins followed by 2-AG addition measured for 90 mins by fluorescent glycerol assay relative to control; type: cell-based; design: scale not given: the % may be the effect or the level left; procedure, shortened: as §1

Chain of Cannabinoid receptor 1 (Homo sapiens) (P21554 whole entry): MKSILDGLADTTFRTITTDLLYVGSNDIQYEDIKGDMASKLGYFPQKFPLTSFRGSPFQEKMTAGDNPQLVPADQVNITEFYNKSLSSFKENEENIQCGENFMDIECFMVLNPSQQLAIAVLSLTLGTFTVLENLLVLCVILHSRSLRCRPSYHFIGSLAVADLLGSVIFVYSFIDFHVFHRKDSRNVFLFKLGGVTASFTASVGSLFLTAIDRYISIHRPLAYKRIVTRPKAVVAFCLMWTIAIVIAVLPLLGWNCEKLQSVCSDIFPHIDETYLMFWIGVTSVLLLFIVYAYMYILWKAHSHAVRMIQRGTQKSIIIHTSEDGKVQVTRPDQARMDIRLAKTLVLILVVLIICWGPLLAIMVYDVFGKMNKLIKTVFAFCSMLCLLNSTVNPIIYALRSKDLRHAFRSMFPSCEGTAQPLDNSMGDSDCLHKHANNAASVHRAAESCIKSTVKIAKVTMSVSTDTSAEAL
Chain of Cannabinoid receptor 2 (Homo sapiens) (P34972 whole entry): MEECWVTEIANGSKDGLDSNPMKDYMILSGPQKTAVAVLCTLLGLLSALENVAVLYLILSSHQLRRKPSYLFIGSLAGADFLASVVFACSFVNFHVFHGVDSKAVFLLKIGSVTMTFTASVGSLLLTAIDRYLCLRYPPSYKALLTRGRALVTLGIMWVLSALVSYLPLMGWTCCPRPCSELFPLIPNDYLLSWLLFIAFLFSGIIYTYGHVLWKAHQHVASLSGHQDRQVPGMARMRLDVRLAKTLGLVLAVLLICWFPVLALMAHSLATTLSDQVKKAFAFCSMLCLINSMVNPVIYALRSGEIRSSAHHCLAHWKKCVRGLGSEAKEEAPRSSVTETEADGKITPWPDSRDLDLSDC
T5 sequence (Q9Y2T6 whole entry): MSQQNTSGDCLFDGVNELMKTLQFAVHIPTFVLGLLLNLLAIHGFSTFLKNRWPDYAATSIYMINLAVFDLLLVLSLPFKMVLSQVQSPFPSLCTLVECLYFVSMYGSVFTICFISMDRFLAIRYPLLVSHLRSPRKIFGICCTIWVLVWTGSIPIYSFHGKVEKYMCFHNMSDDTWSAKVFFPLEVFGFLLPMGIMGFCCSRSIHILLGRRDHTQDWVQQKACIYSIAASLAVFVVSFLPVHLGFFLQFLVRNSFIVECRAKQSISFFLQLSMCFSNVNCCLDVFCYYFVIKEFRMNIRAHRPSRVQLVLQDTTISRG

Row | Compound | Activity [1] | Activity [2] | Activity [3] | Activity [4] | Activity [5] | Activity [6] | Activity [7] | Activity [8] | Activity [9] | Activity [10] | EC50 [11] | Activity [12]
1 | NS(=O)(=O)c1ccc(NC(=S)NC(=O)c2ccc(-c3ccccc3)cc2)cc1 | 147% | 89% | 95% | 34% | 94% | 84% | 85% | 150% | 119% | – | – | –
2 | O=C(NC(=S)Nc1ccc(S(=O)(=O)NCc2ccccc2)cc1)c1ccc(-c2ccccc2)cc1 | 97% | 83% | 93% | 106% | 97% | 86% | 86% | 291% | 94% | 197% | 5.6 nM | –
3 | O=C(NC(=S)Nc1ccc(S(=O)(=O)Nc2ccccc2)cc1)c1ccc(-c2ccccc2)cc1 | 100% | 96% | 90% | 103% | 104% | 78% | 78% | 263% | 95% | 178% | 6.2 nM | –
4 | O=C(NC(=S)Nc1ccc(S(=O)(=O)Nc2ccc(Cl)cc2)cc1)c1ccc(-c2ccccc2)cc1 | 93% | 101% | 94% | 89% | 105% | 82% | 93% | 231% | 84% | 158% | – | –
5 | C=CCN(CC=C)S(=O)(=O)c1ccc(NC(=S)NC(=O)c2ccc(-c3ccccc3)cc2)cc1 | 95% | 105% | 100% | 92% | 96% | 72% | 74% | 176% | 80% | – | – | –
6 | CC(=O)NS(=O)(=O)c1ccc(NC(=S)NC(=O)c2cccc3ccccc23)cc1 | 96% | 97% | 94% | 107% | 98% | 82% | 88% | 99% | 101% | 66% | – | –
7 | Cc1ccc(C(=O)NC(=S)Nc2ccc(S(=O)(=O)NC(C)C)cc2)c(Br)c1 | 103% | 100% | 88% | 97% | 89% | 74% | 59% | 105% | 88% | 70% | – | 106%
8 | COc1ccc(C(=O)NC(=S)Nc2ccc(S(=O)(=O)NC(C)C)cc2)cc1 | 93% | 92% | 90% | 103% | 93% | 78% | 66% | 91% | 95% | 62% | – | 102%
9 | CC(=O)NS(=O)(=O)c1ccc(NC(=S)NC(=O)c2ccc(C(C)C)cc2)cc1 | 100% | 92% | 96% | 103% | 99% | 88% | 81% | 99% | 98% | 67% | – | –
10 | CCCCC/C=C\C/C=C\C/C=C\C/C=C\CCCC(=O)OC[C@@H](O)COP(=O)(O)O[C@@H]1[C@@H](O)[C@H](O)[C@@H](O)[C@H](O)[C@@H]1O | – | – | – | – | – | – | – | – | – | – | 20.2 nM | –
11 | CN(C)S(=O)(=O)c1ccc(NC(=S)NC(=O)c2ccc(-c3ccccc3)cc2)cc1 | 105% | 96% | 90% | 54% | 93% | 74% | 79% | 148% | 96% | 101% | 55.7 nM | –
12 | CCCCc1ccc(NS(=O)(=O)c2ccc(NC(=S)NC(=O)c3ccc(-c4ccccc4)cc3)cc2)cc1 | 96% | 100% | 90% | 95% | 104% | 83% | 97% | 134% | 78% | 91% | – | –

Reference: ChEMBL document CHEMBL3745614, “Potent and selective N-(4-sulfamoylphenyl)thiourea-based GPR55 agonists” (Eur J Med Chem, 2016)
